The nature of assay [1]: Antitumor promotor activity against mouse C3H10T1/2 cells assessed as inhibition of TPA-enhanced [3H]choline chloride incorporation in to phospholipids at 2 ug/ml after 1 hr. It is filed as functional. The conditions noted are these: C3H 10T1/2.
The nature of assay [2]: Antitumor promotor activity against mouse C3H10T1/2 cells assessed as inhibition of TPA-enhanced [3H]choline chloride incorporation in to phospholipids at 10 ug/ml after 1 hr. It is filed as functional. The note with it: C3H 10T1/2.
Assay [3] is described as follows: Antitumor promotor activity against mouse C3H10T1/2 cells assessed as inhibition of TPA-enhanced [3H]choline chloride incorporation in to phospholipids at 50 ug/ml after 1 hr. It is filed as functional. The conditions noted are these: C3H 10T1/2.
For the next assay, the system named is KB. The assay is described as follows: Cytotoxicity against human KB cells. It is filed as functional.
Assay [4] can be described thus: Antitumor promotor activity against mouse C3H10T1/2 cells assessed as inhibition of TPA-enhanced [3H]choline chloride incorporation in to phospholipids after 1 hr. It is filed as functional. The note with it: C3H 10T1/2, read-out: ID50 (the source's name). In a few lines:
(§1)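 Mouse C3H10T1/2 fibroblasts were exposed to test agent for 1 h. Then [methyl-3H]choline chloride (9.25 kBq/culture) was added together with TPA (50 nM), and incubation continued for 4 h. Radioactivity in the phospholipid fraction was measured, and inhibition of the TPA-enhanced incorporation was expressed as %. Test concentrations were 50, 10, 2 or 1.5 µg/ml. Values are means of duplicate experiments.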

The test system of another assay is PC-13. The assay is described as follows: Cytotoxicity against human PC13 cells. It is filed as functional, cell-based.
The subject of the next assay is P388. The assay is described as follows: Cytotoxicity against mouse P388 cells. It is filed as functional, cell-based.
The test system of another assay is HEp-2. The assay is described as follows: Cytotoxicity against human Hep2 cells. It is filed as functional, cell-based.
For a further assay, the system named is L5178Y. Briefly: Cytotoxicity against mouse L5178Y cells. It is filed as functional, cell-based.
The test system of the next assay is C3H 10T1/2. The assay is described as follows: Antitumor promotor activity against mouse C3H10T1/2 cells assessed as inhibition of TPA-enhanced [3H]choline chloride incorporation in to phospholipids at 1.5 ug/ml after 1 hr. It is filed as functional, cell-based. In a few lines:
as §1

The next assay deals with B16. The assay is described as follows: Cytotoxicity against mouse B16 cells. It is filed as functional, cell-based.

Here are results for seven compounds from ChEMBL document CHEMBL1158993, “Inhibition of tumor-promoter-enhanced 3H-choline incorporation into cellular phospholipids by phloroglucinol derivatives from Mallotus japonicus” (1991).

Converted amounts (≈) assume the structure as drawn. The source made the active and inactive calls. No cut-off for these calls is given here.

Turning to `COc1c(C)c(O)c(C(C)=O)c(O)c1Cc1c(O)c(C(C)=O)c(O)c2c1OC(C)(C)C(O)C2` (stereo unspecified) [ISOMALLOTOCHROMANOL], the inhibition at 2 µg/mL in [1] amounted to 0%. Moreover, in [2], the inhibition at 10 µg/mL was determined as 95.5%. The inhibition at 50 µg/mL in assay [3] is 100%.
Regarding `COc1c(C)c(O)c(C(C)=O)c(O)c1Cc1c(O)c(C(C)=O)c(O)c2c1OC(C)(C)C=C2` [ISOMALLOTOCHROMENE], in assay [1], the inhibition at 2 µg/mL was found to be 97.9%. In the assay on KB, the outcome was Active. Further, the inhibition at 10 µg/mL in assay [2] came out at 100%. Also, the inhibition at 50 µg/mL in assay [3] came out at 100%.
`COc1c(C)c(O)c(C(C)=O)c(O)c1Cc1c(O)c2c(c(C(C)=O)c1O)OC(C)(C)C(O)C2` (stereo unspecified) [MALLOTOCHROMANOL]: in assay [1], the inhibition at 2 µg/mL came out at 2.9%. Besides, the inhibition at 10 µg/mL in assay [2] worked out at 29.2%. The inhibition at 50 µg/mL in assay [3] worked out at 100%.
In the same order, the values of `COc1c(C)c(O)c(C(C)=O)c(O)c1Cc1c(O)c2c(c(C(C)=O)c1O)OC(C)(C)CC2` [MALLOTOCHROMAN] are 9.3%, 68.7% and 74.3%.
For `COc1c(C)c(O)c(C(C)=O)c(O)c1Cc1c(O)c2c(c(C(C)=O)c1O)OC(C)(C)C=C2` [MALLOTOCHROMENE], the outcome with KB was Active. Besides, in assay [2], the inhibition at 10 µg/mL amounted to 66.7%. For the same compound, the inhibition at 50 µg/mL in [3] stood at 100%.
As to `COc1c(C)c(O)c(C(C)=O)c(O)c1Cc1c(O)c(CC=C(C)C)c(O)c(C(C)=O)c1O` [MALLOTOJAPONIN], the IC50 in assay [4] worked out at 1 µg/mL. For the same compound, in [1], the inhibition at 2 µg/mL turned out to be 85.8%. In addition, the result in the assay with PC-13, in the assay with P388, in the assay with HEp-2, with L5178Y, in the assay with C3H 10T1/2 and with B16 was Active. Besides, the EC50 in the assay on KB (read-out: ED50 (the source's name)) turned out to be 0.58 µg/mL (≈ 1.3 µM). Besides, in assay [2], the inhibition at 10 µg/mL amounted to 100%. Besides, in assay [3], the inhibition at 50 µg/mL is 100%.
Consider `C=C(C)C(O)Cc1c(O)c(Cc2c(O)c(C(C)=O)c(O)c(C)c2OC)c(O)c(C(=O)CCC)c1O` (stereo unspecified) [MALLOTOLERIN], for which the inhibition at 2 µg/mL in [1] was determined as 78.8%. Also, the outcome with KB was Active. Moreover, the inhibition at 10 µg/mL in [2] is 100%. Further, in [3], the inhibition at 50 µg/mL was found to be 100%.
